One experiment is filed under the species Homo sapiens. Put plainly: Selectivity ratio of IC50 for TCPTP (unknown origin) to IC50 for recombinant PTP1B (unknown origin). The essentials:
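Ratio of TCPTP to PTP1B IC50. Both enzymes (PTP1B at 30 nM recombinant) assayed with 2 mM pNPP, 1 mM DTT, 1 mM EDTA, pH 6.5, 30 min at 37 °C, NaOH stop, A405; IC50 by logit method, triplicate for PTP1B.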

Experiment [1] has as its target Tyrosine-protein phosphatase non-receptor type 6 (Homo sapiens) (UniProt P29350). Description: Inhibition of SHP1 (unknown origin) using pNPP as substrate at 25 uM relative to control.
The target in experiment [2] is Receptor-type tyrosine-protein phosphatase F (Homo sapiens) (UniProt P10586). Description: Inhibition of LAR (unknown origin) using pNPP as substrate at 25 uM relative to control.
Sequence of Receptor-type tyrosine-protein phosphatase F (Homo sapiens) (P10586 whole entry): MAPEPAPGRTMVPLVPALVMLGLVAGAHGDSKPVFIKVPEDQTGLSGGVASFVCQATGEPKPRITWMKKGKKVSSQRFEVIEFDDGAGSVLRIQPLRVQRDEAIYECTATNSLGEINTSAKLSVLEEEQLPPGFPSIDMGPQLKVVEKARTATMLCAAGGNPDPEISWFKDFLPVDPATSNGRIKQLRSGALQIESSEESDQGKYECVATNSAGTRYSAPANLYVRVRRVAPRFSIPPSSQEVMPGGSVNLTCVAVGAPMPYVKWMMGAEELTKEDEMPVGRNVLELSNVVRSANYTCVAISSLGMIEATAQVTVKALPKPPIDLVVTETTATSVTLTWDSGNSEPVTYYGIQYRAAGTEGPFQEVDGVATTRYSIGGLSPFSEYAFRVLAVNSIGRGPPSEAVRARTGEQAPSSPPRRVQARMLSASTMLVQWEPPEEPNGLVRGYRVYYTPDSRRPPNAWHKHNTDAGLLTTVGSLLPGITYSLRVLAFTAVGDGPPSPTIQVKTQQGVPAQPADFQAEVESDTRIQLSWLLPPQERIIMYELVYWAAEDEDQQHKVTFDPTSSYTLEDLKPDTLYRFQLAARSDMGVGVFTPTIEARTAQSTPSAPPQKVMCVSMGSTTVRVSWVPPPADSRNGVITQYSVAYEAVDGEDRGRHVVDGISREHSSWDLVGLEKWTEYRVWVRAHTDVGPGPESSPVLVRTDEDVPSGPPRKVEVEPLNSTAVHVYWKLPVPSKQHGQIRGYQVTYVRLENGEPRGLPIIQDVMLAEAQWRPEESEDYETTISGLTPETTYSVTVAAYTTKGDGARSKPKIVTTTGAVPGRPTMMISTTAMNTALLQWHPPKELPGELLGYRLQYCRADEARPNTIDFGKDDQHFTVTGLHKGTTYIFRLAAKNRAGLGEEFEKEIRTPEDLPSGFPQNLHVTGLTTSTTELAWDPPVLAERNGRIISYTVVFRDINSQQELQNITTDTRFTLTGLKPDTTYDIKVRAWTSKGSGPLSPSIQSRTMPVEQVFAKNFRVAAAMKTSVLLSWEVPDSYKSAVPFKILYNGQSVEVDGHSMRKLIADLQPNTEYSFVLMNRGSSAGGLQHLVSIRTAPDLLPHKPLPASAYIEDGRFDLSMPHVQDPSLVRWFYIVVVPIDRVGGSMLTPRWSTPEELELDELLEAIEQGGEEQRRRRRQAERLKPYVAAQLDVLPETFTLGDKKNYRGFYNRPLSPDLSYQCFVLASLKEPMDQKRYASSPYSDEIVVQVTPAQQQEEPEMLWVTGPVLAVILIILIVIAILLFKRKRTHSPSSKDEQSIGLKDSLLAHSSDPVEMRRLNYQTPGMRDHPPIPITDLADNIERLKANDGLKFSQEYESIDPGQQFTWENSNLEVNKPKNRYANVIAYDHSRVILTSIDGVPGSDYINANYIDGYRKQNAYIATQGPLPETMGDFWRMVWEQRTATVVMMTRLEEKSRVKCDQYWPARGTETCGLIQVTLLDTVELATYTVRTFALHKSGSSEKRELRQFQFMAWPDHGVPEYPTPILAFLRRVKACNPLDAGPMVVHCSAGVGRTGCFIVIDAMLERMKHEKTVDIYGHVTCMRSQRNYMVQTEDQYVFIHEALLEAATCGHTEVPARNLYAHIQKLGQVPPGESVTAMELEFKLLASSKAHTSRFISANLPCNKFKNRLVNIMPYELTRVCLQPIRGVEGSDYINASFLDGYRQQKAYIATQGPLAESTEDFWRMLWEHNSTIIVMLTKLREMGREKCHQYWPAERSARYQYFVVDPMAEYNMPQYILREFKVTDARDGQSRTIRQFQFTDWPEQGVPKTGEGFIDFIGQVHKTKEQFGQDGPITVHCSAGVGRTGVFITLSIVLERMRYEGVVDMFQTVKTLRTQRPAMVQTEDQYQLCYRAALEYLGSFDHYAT
For experiment [3], the target named is T1, Tyrosine-protein phosphatase non-receptor type 11 (Homo sapiens) (UniProt Q06124).
T1 sequence (whole entry): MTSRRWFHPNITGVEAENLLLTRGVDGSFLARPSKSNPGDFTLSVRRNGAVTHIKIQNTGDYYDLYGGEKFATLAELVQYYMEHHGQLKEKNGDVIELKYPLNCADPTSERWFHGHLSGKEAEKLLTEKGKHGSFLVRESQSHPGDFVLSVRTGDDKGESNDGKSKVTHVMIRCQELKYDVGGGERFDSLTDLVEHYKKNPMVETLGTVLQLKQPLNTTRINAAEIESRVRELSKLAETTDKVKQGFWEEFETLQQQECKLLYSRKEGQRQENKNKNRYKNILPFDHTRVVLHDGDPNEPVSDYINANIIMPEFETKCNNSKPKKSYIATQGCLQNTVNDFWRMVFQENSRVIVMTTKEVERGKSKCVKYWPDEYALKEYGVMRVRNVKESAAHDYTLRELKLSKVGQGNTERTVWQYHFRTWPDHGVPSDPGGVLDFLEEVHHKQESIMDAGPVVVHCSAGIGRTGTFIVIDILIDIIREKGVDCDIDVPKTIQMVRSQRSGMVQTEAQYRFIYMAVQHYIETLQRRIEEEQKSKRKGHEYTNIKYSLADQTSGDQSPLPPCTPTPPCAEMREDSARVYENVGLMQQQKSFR
Description: Inhibition of SHP2 (unknown origin) using pNPP as substrate at 25 uM relative to control.

Experiment [4] deals with T2, Tyrosine-protein phosphatase non-receptor type 1 (Homo sapiens) (UniProt P18031).
T2 sequence (whole entry): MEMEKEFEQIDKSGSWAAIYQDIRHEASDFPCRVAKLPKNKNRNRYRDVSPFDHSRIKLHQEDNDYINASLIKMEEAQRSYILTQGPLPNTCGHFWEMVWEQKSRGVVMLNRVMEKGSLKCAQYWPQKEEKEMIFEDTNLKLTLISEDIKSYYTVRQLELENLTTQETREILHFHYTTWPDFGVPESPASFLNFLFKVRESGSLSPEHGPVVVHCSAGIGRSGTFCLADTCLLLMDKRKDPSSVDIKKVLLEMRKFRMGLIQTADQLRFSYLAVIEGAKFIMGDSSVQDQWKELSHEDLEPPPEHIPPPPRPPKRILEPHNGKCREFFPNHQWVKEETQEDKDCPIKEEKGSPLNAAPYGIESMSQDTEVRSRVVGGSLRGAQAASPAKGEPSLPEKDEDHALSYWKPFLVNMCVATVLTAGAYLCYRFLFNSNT
Put plainly: Competitive inhibition of recombinant PTP1B (unknown origin) assessed as pNPP hydrolysis at 0.1 to 0.8 uM after 30 mins by Lineweaver-Burk plot analysis. In short, it runs like this:
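Kinetics in 100 µL of 50 mM MOPS pH 6.5 with 30 nM recombinant PTP1B. pNPP in 2-fold dilutions from 64 mM, inhibitor at 0.1–0.8 µM (0 as reference). Km and Vmax from Michaelis–Menten fits; mechanism judged by Lineweaver–Burk double-reciprocal plots.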

The target in experiment [5] is T3, Tyrosine-protein phosphatase non-receptor type 2 (Homo sapiens) (UniProt P17706).
T3 sequence (whole entry): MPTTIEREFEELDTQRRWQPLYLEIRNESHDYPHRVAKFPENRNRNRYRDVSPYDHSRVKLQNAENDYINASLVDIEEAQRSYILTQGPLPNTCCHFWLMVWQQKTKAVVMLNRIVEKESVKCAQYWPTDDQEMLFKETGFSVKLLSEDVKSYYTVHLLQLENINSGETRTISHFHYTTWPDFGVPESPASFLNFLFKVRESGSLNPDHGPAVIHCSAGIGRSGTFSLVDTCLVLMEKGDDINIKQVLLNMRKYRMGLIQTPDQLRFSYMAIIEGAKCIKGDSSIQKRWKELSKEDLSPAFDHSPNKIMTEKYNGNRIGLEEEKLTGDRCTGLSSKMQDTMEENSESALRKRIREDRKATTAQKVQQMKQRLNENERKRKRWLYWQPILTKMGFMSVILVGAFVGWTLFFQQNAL
Put plainly: Inhibition of TCPTP (unknown origin) assessed as pNPP hydrolysis at 25 uM after 30 mins relative to control.

In the next experiment the test system is CHO. Description: Inhibition of PTP1B in CHO cells transfected with human insulin receptor-beta assessed as increase in insulin-mediated tyrosine phosphorylation of insulin receptor-beta at 25 to 50 uM preincubated for 4 hrs followed by insulin stimulation measured after 10 mins by Western blot analysis. Format: cell-based. The following applies: Cricetulus griseus. In short, it runs like this: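 CHO cells in F12/10% FBS transfected 8 h with 2 µg human IR plasmid, reseeded and grown 24 h at 37 °C, 5% CO2. Serum-starved 2 h, compound 4 h, then 10 nM insulin 10 min. Lysates (Triton/HEPES pH 7.4 buffer) run on SDS-PAGE, blotted with PY-20 and β-actin.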

Consider three compounds from ChEMBL document CHEMBL3593243, “Discovery of novel, potent, selective and cellular active ADC type PTP1B inhibitors via fragment-docking-oriented de novel design” (Bioorg Med Chem, 2015).

Activity calls are given as the source filed them. The rule behind the calls is not given here.

Sequence of Tyrosine-protein phosphatase non-receptor type 6 (Homo sapiens) (P29350 whole entry): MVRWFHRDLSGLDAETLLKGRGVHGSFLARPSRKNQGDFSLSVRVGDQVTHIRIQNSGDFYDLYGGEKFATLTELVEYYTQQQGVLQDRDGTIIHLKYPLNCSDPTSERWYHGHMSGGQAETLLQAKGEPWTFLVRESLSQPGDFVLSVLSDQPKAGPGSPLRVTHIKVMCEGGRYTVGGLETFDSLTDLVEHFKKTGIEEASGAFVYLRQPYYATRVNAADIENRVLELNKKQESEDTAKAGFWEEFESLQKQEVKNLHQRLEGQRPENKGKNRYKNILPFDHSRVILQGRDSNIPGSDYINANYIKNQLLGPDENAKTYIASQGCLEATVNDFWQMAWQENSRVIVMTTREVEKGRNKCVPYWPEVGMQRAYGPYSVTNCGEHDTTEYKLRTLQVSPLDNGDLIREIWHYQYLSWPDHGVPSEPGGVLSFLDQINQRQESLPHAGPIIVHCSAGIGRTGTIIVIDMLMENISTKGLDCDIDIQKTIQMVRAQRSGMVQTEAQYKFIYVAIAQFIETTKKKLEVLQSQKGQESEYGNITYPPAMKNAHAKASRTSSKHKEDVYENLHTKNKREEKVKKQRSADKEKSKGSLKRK

The inhibition is the change of the read-out against control, counted positive when it falls. Turning to `CCOc1cc(NS(C)(=O)=O)c(OCC)cc1CNC(=O)Nc1ccc(C)cc1`, the Ratio IC50 in the experiment filed under Homo sapiens is 16. The inhibition in experiment [1], in experiment [2] and in experiment [3] was below 50% each time.
Take `CCOc1cc(NS(C)(=O)=O)c(OCC)cc1CNC(=O)Nc1ccc(OC)cc1`: the Ratio IC50 in the experiment filed under Homo sapiens is above 120. The inhibition entry (in experiment [4]; with CHO) was “Active” each time. Further, the inhibition in experiment [5], in experiment [2] and in experiment [3] was below 50% throughout.
Regarding `CCOc1cc(NS(C)(=O)=O)c(OCC)cc1CNC(=O)Nc1ccc(Br)cc1`, the Ratio IC50 in the experiment listed under Homo sapiens is 6. The inhibition in experiment [2] and in experiment [3] was below 50% each time.
